Test results published in ChEMBL document CHEMBL1687849, “Lauroside B, a megastigmane glycoside from Laurus nobilis (bay laurel) leaves, induces apoptosis in human melanoma cell lines by inhibiting NF-κB activation” (J Nat Prod, 2011).
Active and inactive are the calls of the source. The calls are words filed in the database; no cut-off is given here.

Legend:
A-375 [1] = test: Induction of apoptosis in human A375 cells assessed as early apoptotic cells at 20 uM after 48 hrs by annexin V/propidium iodide based flow cytometry; assay type: functional
Method in brief: (§1)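 A375 cells attached overnight, then treated 48 h with test compound (30 μM) or curcumin (20 μM). Adherent and floating cells pooled, washed in PBS and resuspended at 10^6/mL in HEPES pH 7.4/NaCl/CaCl2 binding buffer. 10^5 cells stained 15 min at room temperature in the dark with FITC-annexin V and PI, then flow cytometry. Quadrants scored as early apoptotic, late apoptotic or necrotic. Three experiments.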

A-375 [2] = test: Induction of apoptosis in human A375 cells assessed as necrotic apoptotic cells at 20 uM after 48 hrs by annexin V/propidium iodide based flow cytometry; assay type: functional; method in brief: as §1
A-375 [3] = test: Induction of apoptosis in human A375 cells assessed as late apoptotic cells at 20 uM after 48 hrs by annexin V/propidium iodide based flow cytometry; assay type: functional; method in brief: as §1
A-375 [4] = test: Inhibition of NF-kappaB DNA binding activity in human A375 cells at 30 uM after 4 hrs by electrophoretic mobility shift assay; assay type: cell-based
Method in brief: (§2)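 A375 cells treated at 30 μM; whole-cell extracts taken at 0, 1, 2, 4, 8 and 24 h. Extract (12 μg protein in 0.1% Triton X-100 buffer) incubated 30 min with 32P-labelled κB probe. Complexes resolved on nondenaturing 4% polyacrylamide gel and quantified by phosphorimaging, normalized to the nonspecific protein-DNA complex in the same lane. Three experiments.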

A-375 [5] = test: Inhibition of NF-kappaB DNA binding activity in human A375 cells at 30 uM after 2 hrs by electrophoretic mobility shift assay; assay type: cell-based; method in brief: as §2
A-375 [6] = test: Inhibition of NF-kappaB activation in human A375 cells assessed as IkappaB-alpha degradation at 30 uM by Western blot analysis; assay type: cell-based; conditions: TDE = time-dependent effect
Method in brief: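 A375 cells treated at 30 μM for 1, 2, 4 and 8 h. Cytosolic extracts (40 μg protein) run on SDS-PAGE and transferred to nitrocellulose. Probed overnight at 4 °C for IκB-α, HRP secondary, ECL detection. Three separate experiments.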

A-375 [7] = test: Inhibition of NF-kappaB DNA binding activity in human A375 cells at 30 uM after 1 hr by electrophoretic mobility shift assay; assay type: cell-based; method in brief: as §2
A-375 [8] = test: Inhibition of NF-kappaB DNA binding activity in human A375 cells at 30 uM after 24 hrs by electrophoretic mobility shift assay; assay type: cell-based; method in brief: as §2
WM-115 [9] = test: Antiproliferative activity against human WM115 cells after 24 to 72 hrs by MTT assay; assay type: functional, cell-based
Method in brief: (§3)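 Cells grown in DMEM with 10% FBS, glutamine, HEPES and antibiotics at 37 °C, 5% CO2. Seeded at 1×10^4 cells/well and treated at 3, 10 or 30 μM for 24, 48 or 72 h. MTT (5 mg/mL stock) then added for 3 h at 37 °C. Crystals dissolved in 50% DMF/20% SDS pH 4.5; OD read at 620 nm. n = 3, mean ± SEM, ANOVA with Bonferroni.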

A-375 [10] = test: Inhibition of NF-kappaB DNA binding activity in human A375 cells at 30 uM after 8 hrs by electrophoretic mobility shift assay; assay type: cell-based; method in brief: as §2
A-375 [11] = test: Induction of apoptosis in human A375 cells assessed as early apoptotic cells at 30 uM after 48 hrs by annexin V/propidium iodide based flow cytometry; assay type: functional; method in brief: as §1
SK-MEL-28 [12] = test: Antiproliferative activity against human SK-MEL-28 cells at 30 uM after 72 hrs by MTT assay; assay type: functional; conditions: SK-MEL-28, 72 h; method in brief: as §3
WM-115 [13] = test: Antiproliferative activity against human WM115 cells at 3 to 30 uM by MTT assay; assay type: functional, cell-based; conditions: TDE = time-dependent effect; method in brief: as §3
[14] = Decrease in NFkappaB-mediated c-FLIP gene expression in human A375 cells at 30 uM after 8 hrs by Western blot analysis; assay type: cell-based; conditions: A-375
A-375 [15] = test: Activation of caspase 3 in human A375 cells assessed as cleavage of substrate PARP at 30 uM by Western blot analysis; assay type: functional, cell-based
Method in brief: (§4)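 Whole-cell A375 lysates collected 0, 1, 2, 4 and 8 h after 30 μM treatment, made in Tris/HCl pH 7.4 buffer with 0.1% Triton X-100, EDTA, vanadate, PMSF and protease inhibitors. 20 μg protein per lane on SDS-PAGE and nitrocellulose. Probed overnight at 4 °C for pro-caspase-3 and PARP, with β-actin; HRP secondary, ECL detection. Three separate experiments.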

[16] = Antiproliferative activity against human NHEM at 3 to 30 uM after 24 to 72 hrs by MTT assay
Method in brief: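 Normal human epidermal melanocytes grown in melanocyte growth medium 2. Seeded at 1×10^4 cells/well and treated at 3, 10 or 30 μM for 24, 48 or 72 h. MTT (5 mg/mL stock) then added for 3 h at 37 °C. Formazan dissolved in 50% DMF/20% SDS pH 4.5; absorbance at 620 nm.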

A-375 [17] = test: Antiproliferative activity against human A375 cells at 30 uM after 72 hrs by MTT assay; assay type: functional; conditions: A-375, 72 h; method in brief: as §3
A-375 [18] = test: Activation of caspase 3 in human A375 cells assessed as reduction in pro-caspase 3 at 30 uM by Western blot analysis; assay type: functional, cell-based; conditions: TDE = time-dependent effect; method in brief: as §4
SK-MEL-28 [19] = test: Antiproliferative activity against human SK-MEL-28 cells after 24 to 72 hrs by MTT assay; assay type: functional, cell-based; method in brief: as §3
WM-115 [20] = test: Antiproliferative activity against human WM115 cells at 30 uM after 72 hrs by MTT assay; assay type: functional; conditions: WM-115, 72 h; method in brief: as §3
A-375 [21] = test: Antiproliferative activity against human A375 cells after 24 to 72 hrs by MTT assay; assay type: functional, cell-based; method in brief: as §3
[22] = Decrease in NFkappaB-mediated XIAP gene expression in human A375 cells at 30 uM after 8 hrs by Western blot analysis; assay type: cell-based; conditions: A-375
A-375 [23] = test: Antiproliferative activity against human A375 cells at 3 to 30 uM by MTT assay; assay type: functional, cell-based; conditions: TDE = time-dependent effect; method in brief: as §3
A-375 [24] = test: Induction of apoptosis in human A375 cells assessed as late apoptotic cells at 30 uM after 48 hrs by annexin V/propidium iodide based flow cytometry; assay type: functional; method in brief: as §1
SK-MEL-28 [25] = test: Antiproliferative activity against human SK-MEL-28 cells at 3 to 30 uM by MTT assay; assay type: functional, cell-based; conditions: TDE = time-dependent effect; method in brief: as §3
A-375 [26] = test: Induction of apoptosis in human A375 cells assessed as necrotic apoptotic cells at 30 uM after 48 hrs by annexin V/propidium iodide based flow cytometry; assay type: functional; method in brief: as §1

COc1cc(/C=C/C(=O)CC(=O)/C=C/c2ccc(O)c(OC)c2)ccc1O [CURCUMIN]
Activity (A-375 [1]): 3.4% | Activity (A-375 [2]): 10.3% | Activity (A-375 [3]): 80%

C[C@H](/C=C/[C@@]1(O)[C@H](CO)CC(=O)CC1(C)C)O[C@@H]1O[C@H](CO)[C@@H](O)[C@H](O)[C@H]1O [LAUROSIDE B]
inhibition (A-375 [4]): 60% | inhibition (A-375 [5]): 20% | Activity (A-375 [6]): tde | inhibition (A-375 [7]): 6% | inhibition (A-375 [8]): 100% | inhibition (WM-115 [9]): Dose-dependent effect | inhibition (A-375 [10]): 86% | Activity (A-375 [11]): 0.6% | inhibition at 30 µM (SK-MEL-28 [12]): 33% | inhibition (WM-115 [13]): tde | Activity [14]: Active | Activity (A-375 [15]): Active | Activity [16]: Non-toxic | inhibition at 30 µM (A-375 [17]): 65% | Activity (A-375 [18]): tde | inhibition (SK-MEL-28 [19]): Dose-dependent effect | inhibition at 30 µM (WM-115 [20]): 50% | inhibition (A-375 [21]): Dose-dependent effect | Activity [22]: Active | inhibition (A-375 [23]): tde | Activity (A-375 [24]): 35% | inhibition (SK-MEL-28 [25]): tde | Activity (A-375 [26]): 5.1%
